Experimental data from ChEMBL document CHEMBL1687720 (Antimicrob Agents Chemother, 2009).

What was measured:
Plasmodium falciparum [1] = test: Upregulation of gamma-glutamylcysteine synthetase mRNA level in Plasmodium falciparum 3D7 trophozoites at 126 nM after 12 hrs by RT-qPCR analysis relative to untreated control; assay type: functional
Method in brief: (§1)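 Synchronized 3D7 trophozoites in RPMI/Albumax culture at 37°C under 3% O2, 3% CO2 were exposed 12, 15 or 18 h, then harvested by 0.02% saponin lysis. RNA was reverse-transcribed and analyzed by real-time PCR in quadruplicate. Quantification used ΔΔCT with 18S rRNA reference (LDH also checked), expressed as % of untreated control.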

Plasmodium berghei = test: Antimalarial activity against Plasmodium berghei infected in mouse assessed as reduction in parasite load at 10 mg/kg for 4 days treated postinfection measured on day 4; assay type: functional; design: scale not given: the % may be the effect or the level left
Method in brief: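 Murine Plasmodium berghei infection model. Compound given subcutaneously at 10 mg/kg for 4 days after infection, 13 treated mice and 13 controls. Parasitemia is compared with untreated controls, with significance by Fisher's exact test.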

Plasmodium falciparum [2] = test: Antiplasmodial activity against chloroquine-sensitive Plasmodium falciparum 3D7 assessed as inhibition of schizont stage parasite growth at 526 nM after 24 hrs by [3H]hypoxanthine incorporation assay; assay type: functional; conditions: read-out: GI
Method in brief: (§2)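 P. falciparum 3D7 is synchronized with sorbitol. […] Cells are washed four times, then labelled with [3H]hypoxanthine for 24 h. Growth is given as % of untreated control for each stage, in triplicate.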

A549 [3] = test: Inhibition of glutathione S-transferase in human A549 cells assessed as enzyme activity at 24 µM after 24 hrs relative to untreated control; design: scale not given: the % may be the effect or the level left
Plasmodium falciparum [4] = test: Upregulation of selenoprotein-1 mRNA level in Plasmodium falciparum 3D7 trophozoites at 126 nM after 12 hrs by RT-qPCR analysis relative to untreated control; assay type: functional; method in brief: as §1
A549 [5] = test: Cytotoxicity against human A549 cells after 24 hrs by Trypan blue assay; conditions: a549, 24 h
A549 [6] = test: Effect on glutathione S-transferase expression in human A549 cells assessed as transcript level at 5 nM after 24 hrs by RT-qPCR analysis relative to untreated control; assay type: functional; conditions: in the assay text read “5 µM” for “5 nM”
Method in brief: (§3)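 A549 cells are seeded at 2.5 × 10^5 per 25-cm2 well. At 40–45% confluence they are treated for 24 h with 166 or 662 μM, 158 or 315 μM, or 5 or 24 μM compound; controls receive <5% DMSO. Total RNA is DNase-treated and qRT-PCR is run in quadruplicate. Values are normalized to GAPDH and given as % of untreated control.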

A549 [7] = test: Effect on glutathione reductase expression in human A549 cells assessed as transcript level at 5 nM after 24 hrs by RT-qPCR analysis relative to untreated control; assay type: functional; conditions: in the assay text read “5 µM” for “5 nM”; method in brief: as §3
Plasmodium falciparum [8] = test: Antiplasmodial activity against chloroquine-sensitive Plasmodium falciparum 3D7 assessed as inhibition of ring stage parasite growth at 526 nM after 24 hrs by [3H]hypoxanthine incorporation assay; assay type: functional; conditions: read-out: GI; method in brief: as §2
[9] = molecular target: T1, Glutathione reductase, mitochondrial (Homo sapiens) (UniProt P00390); test: Inhibition of glutathione reductase in human A549 cells assessed as enzyme activity at 662 µM after 24 hrs relative to untreated control; design: scale not given: the % may be the effect or the level left
T1 sequence (whole entry): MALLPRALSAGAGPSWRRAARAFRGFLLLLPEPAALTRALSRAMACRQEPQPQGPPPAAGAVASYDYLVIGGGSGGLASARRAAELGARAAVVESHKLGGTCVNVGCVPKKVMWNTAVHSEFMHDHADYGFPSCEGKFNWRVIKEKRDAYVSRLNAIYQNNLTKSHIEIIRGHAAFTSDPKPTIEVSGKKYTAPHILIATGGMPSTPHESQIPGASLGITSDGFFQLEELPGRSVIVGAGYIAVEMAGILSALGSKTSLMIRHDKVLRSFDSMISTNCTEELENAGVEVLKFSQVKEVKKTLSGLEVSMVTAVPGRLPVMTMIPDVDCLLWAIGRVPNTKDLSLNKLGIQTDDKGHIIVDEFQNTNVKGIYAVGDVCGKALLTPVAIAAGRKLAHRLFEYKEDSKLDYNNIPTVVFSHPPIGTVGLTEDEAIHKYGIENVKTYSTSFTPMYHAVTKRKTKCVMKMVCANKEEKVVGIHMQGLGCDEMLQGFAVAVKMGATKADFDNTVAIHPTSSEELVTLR

A549 [10] = test: Effect on glutathione reductase expression in human A549 cells assessed as transcript level at 166 nM after 24 hrs by RT-qPCR analysis relative to untreated control; assay type: functional; conditions: in the assay text read “166 µM” for “166 nM”; method in brief: as §3
Thioredoxin reductase [11] = molecular target: T2, Thioredoxin reductase (Homo sapiens, UniProt Q16881+Q9NNW7+Q86VQ6); test: Inhibition of thioredoxin reductase in human A549 cells assessed as enzyme activity at 662 µM after 24 hrs by DTNB assay relative to untreated control; design: scale not given: the % may be the effect or the level left
A549 [12] = test: Effect on glutathione reductase expression in human A549 cells assessed as transcript level at 315 nM after 24 hrs by RT-qPCR analysis relative to untreated control; assay type: functional; conditions: in the assay text read “315 µM” for “315 nM”; method in brief: as §3
A549 [13] = test: Effect on glutathione reductase expression in human A549 cells assessed as transcript level at 158 nM after 24 hrs by RT-qPCR analysis relative to untreated control; assay type: functional; conditions: in the assay text read “158 µM” for “158 nM”; method in brief: as §3
Thioredoxin reductase [14] = molecular target: T2, Thioredoxin reductase; test: Inhibition of thioredoxin reductase in human A549 cells assessed as enzyme activity at 315 µM after 24 hrs by DTNB assay relative to untreated control; design: scale not given: the % may be the effect or the level left
A549 [15] = test: Effect on glutathione S-transferase expression in human A549 cells assessed as transcript level at 315 nM after 24 hrs by RT-qPCR analysis relative to untreated control; assay type: functional; conditions: in the assay text read “315 µM” for “315 nM”; method in brief: as §3
A549 [16] = test: Effect on thioredoxin reductase expression in human A549 cells assessed as transcript level at 315 nM after 24 hrs by RT-qPCR analysis relative to untreated control; assay type: functional; conditions: in the assay text read “315 µM” for “315 nM”; method in brief: as §3
[17] = molecular target: T1, Glutathione reductase, mitochondrial (Homo sapiens); test: Inhibition of glutathione reductase in human A549 cells assessed as enzyme activity at 315 µM after 24 hrs relative to untreated control; design: scale not given: the % may be the effect or the level left
A549 [18] = test: Effect on glutathione peroxidase expression in human A549 cells assessed as transcript level at 158 nM after 24 hrs by RT-qPCR analysis relative to untreated control; assay type: functional; conditions: in the assay text read “158 µM” for “158 nM”; method in brief: as §3

## O=c1oc2c(O)c(O)c(O)c3c(=O)oc4c(O)c(O)c(O)c1c4c23 [CORULEOELLAGIC ACID]
Plasmodium falciparum [1]
  Activity: 111%
Plasmodium berghei
  Activity: 84%
Plasmodium falciparum [2]
  inhibition of growth at 0.526 µM: 39%
A549 [3]
  Activity: 106%
Plasmodium falciparum [4]
  Activity: 160%
A549 [5]
  Activity: Non-toxic
A549 [6]
  Activity: 68%
A549 [7]
  Activity: 77%
Plasmodium falciparum [8]
  inhibition of growth at 0.526 µM: 38%

## O=c1oc2c(O)c(O)cc3c(=O)oc4c(O)c(O)cc1c4c23 [ELLAGIC ACID]
[9]
  Activity: 85%
A549 [10]
  Activity: 152%
Thioredoxin reductase [11]
  Activity: 77%

## O=c1oc2c(O)c(O)c(O)c3c(=O)oc4c(O)c(O)cc1c4c23 [FLAVELLAGIC ACID]
A549 [12]
  Activity: 70%
A549 [13]
  Activity: 105%
Thioredoxin reductase [14]
  Activity: 115%
A549 [15]
  Activity: 164%
A549 [16]
  Activity: 61%
[17]
  Activity: 119%
A549 [18]
  Activity: 107%
